Source: PubChem (several laboratories)
CTSL1 counter: blocks F. hepatica cathepsin L1 in PFM18AAP counter-screen. recombinant F. hepatica cathepsin L1, Z-Leu-Arg-MCA fluorescence. actives 0.49% (n = 300,000). inhibition, % at 5.96 µM;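 active means inhibition above the mean of all tested compounds plus 3 SD, set per screening campaign, cut at about 17% in these data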;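 further: 0% = plate median of test compound wells and 100% = 1 µM Z-Phe-Ala-diazomethylketone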
UCH37 DUB inh: human UCH37 deubiquitinating enzyme inhibition | purified proteasome/UCH37, Ub-AMC cleavage fluorescence | inhibition, % (concentration not given with the values) | actives 0.33% (n = 330,000);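 active means mean inhibition over replicate wells above about 20%, limit read from the data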;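 further: 0% = compound-free wells with enzyme and 100% = wells lacking proteasome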
Target sequence (Q9Y5K5 whole entry, looked up): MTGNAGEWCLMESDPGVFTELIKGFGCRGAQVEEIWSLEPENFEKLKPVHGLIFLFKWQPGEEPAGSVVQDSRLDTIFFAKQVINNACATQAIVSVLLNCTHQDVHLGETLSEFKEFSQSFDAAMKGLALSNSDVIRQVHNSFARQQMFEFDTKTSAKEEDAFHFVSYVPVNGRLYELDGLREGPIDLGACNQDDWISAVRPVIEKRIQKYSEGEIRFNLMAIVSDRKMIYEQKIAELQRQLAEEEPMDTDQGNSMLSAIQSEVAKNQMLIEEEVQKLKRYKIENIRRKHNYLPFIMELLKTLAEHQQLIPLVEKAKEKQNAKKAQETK
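Schedule: 30 min plus 25 min, room temperature / Material: human UCH37 within purified proteasomes / Technique: AMC fluorescence intensity at 355/460 nm / Buffer or medium: pH 7.4 Tris-HCl (50 mM) with ovalbumin, ATP-MgCl2, DTT / Controls: wells without proteasome as full block, compound-free enzyme plus substrate as uninhibited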
PP5 inh: inhibitors of human protein phosphatase 5 (PP5); P53041; purified PP5c, OMFP substrate fluorescence; inhibition, % at 6.7 µM; actives 0.18% (n = 320,000); AID 1987;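 active means inhibition above the campaign's mean inhibition across all tested compounds plus 3 SD, cut at about 9.5% in these data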;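 further: 0% = DMSO only and 100% = 100 µM cantharidin control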
PP1 inh: counter-screen for PP5 inhibitors: inhibitors of human PP1-alpha; P62136; AID 2235; purified PP1alpha, OMFP fluorescence; inhibition, % at 6.7 µM; actives 0.9% (n = 320,000);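 active means inhibition above the mean inhibition of all tested compounds plus 3 SD, computed separately for each screening campaign, cut at about 15% in these data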
PREPL inhibitor: inhibitors of human prolyl oligopeptidase-like enzyme PREPL; Q4J6C6; recombinant PREPL, fluorescence polarization activity-based probe; inhibition, % at 5.96 µM; actives 0.68% (n = 320,000); in the data active means inhibition above about 43%;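 further: 0% = enzyme with DMSO and 100% = wells lacking enzyme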
UBC13 inh: blocks human UBC13 polyubiquitin chain formation; AID 485273; inhibition, % at 20 µM; actives 0.47% (n = 330,000); P61088; TR-FRET; in the data active means inhibition above about 45%, passing the limit was not always enough; inconclusive means no clear call, values can overlap the other calls
Casp3 UBC13 ctr: caspase-3 inhibition (UBC13 counter-screen) | inhibition, % at 20 µM | actives 4% (n = 1,400) | AID 488856 | Recombinant caspase-3, Caspase-Glo 3/7 luminescence, 60 min | shares compounds with UBC13 inh;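 active means mean inhibition across replicates above about 26%, limit read from the data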;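 further: plate controls were DMSO with caspase-3 for no effect and DMSO wells lacking enzyme for full effect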
UBC13 conf: human UBC13 polyubiquitin inhibition, confirmed | shares compounds with UBC13 inh | UBC13 polyubiquitination, TR-FRET, biochemical | inhibition, % at 10 µM | actives 68% (n = 1,400); in the data active means inhibition above about 45%; inconclusive means no clear call, values can overlap the other calls
* = called active by the depositor; ! = not confirmed by another sample. Most compounds without a hit are left out; they make up all but 2.3% or so of the library.

What do the screens show for `CCCCn1c(SCC(=O)Nc2cc(C)[nH]n2)nc2ccsc2c1=O`?
CTSL1 counter: -5; UCH37 DUB inh: -1; PP5 inh: 0; PP1 inh: 2; PREPL inhibitor: 3; UBC13 inh: 50*; Casp3 UBC13 ctr: -2; UBC13 conf: 53*

What do the screens show for `O=S(=O)(NN=Cc1ccc(N2CCOCC2)cc1)c1ccccc1`?
UCH37 DUB inh: 4

What do the screens show for `O=C(CCC1CCCCC1)NCCN1C2=NC[C@H](Cc3ccccc3)N2C[C@H]1Cc1ccc(O)cc1`?
CTSL1 counter: -1; UCH37 DUB inh: 1; PP5 inh: -1; PP1 inh: 2; PREPL inhibitor: -18; UBC13 inh: 65*; Casp3 UBC13 ctr: 2; UBC13 conf: 60*

What do the screens show for `CCc1cc2c(=O)n(-c3ccccc3)c(=S)[nH]c2s1`?
CTSL1 counter: 6; UCH37 DUB inh: 5; PP5 inh: 0; PP1 inh: 4; PREPL inhibitor: 1; UBC13 inh: 48*; Casp3 UBC13 ctr: 2; UBC13 conf: inconclusive

How did CSc1ccc2c(c1)C(N1CCN(C)CC1)Cc1ccccc1S2 (stereo not drawn) do in these assays?
CTSL1 counter: 1; UCH37 DUB inh: 1; PP5 inh: 4; PP1 inh: 13; PREPL inhibitor: -2; UBC13 inh: 52*!; Casp3 UBC13 ctr: 4; UBC13 conf: 25

What do the screens show for `COc1cccc(/C=C2/NC(=O)N(CC(=O)Nc3ccc(C)cc3)C2=O)c1OCc1cccc(C(=O)O)c1`?
CTSL1 counter: 5; UCH37 DUB inh: -219; PP5 inh: 1; PP1 inh: -2; PREPL inhibitor: -2; UBC13 inh: 0

How did COC(=O)C1=C(C)N(Cc2ccccc2)C(=NCc2cccc(Cl)c2)N[C@H]1c1cccc(F)c1 do in these assays?
UCH37 DUB inh: 2; PREPL inhibitor: -61; UBC13 inh: 72*; Casp3 UBC13 ctr: -1; UBC13 conf: 86*

How did CCN(CC)c1ccc(C=NNC(=O)c2cnccn2)c(O)c1 do in these assays?
UCH37 DUB inh: 7

What do the screens show for `C#CCOCCOCCOCCNc1nc(N2CCN(C(=O)CCCCCCCCCCNC(=O)[C@H](CCCCN)n3cc(CCCC(=O)O)nn3)CC2)nc(N2CCN(C(=O)CCCCCCCCCCNC(=O)[C@@H]([C@H](C)O)n3cc(C)nn3)CC2)n1`?
CTSL1 counter: 5; UCH37 DUB inh: 0; PP5 inh: 0; PP1 inh: 3; PREPL inhibitor: 18; UBC13 inh: 54*; Casp3 UBC13 ctr: -1; UBC13 conf: 32

How did O=C(CCCCCN1C(=O)c2ccccc2C1=O)NCCc1nc2ccccc2[nH]1 do in these assays?
CTSL1 counter: -3; UCH37 DUB inh: 1; PP5 inh: -6; PP1 inh: -5; PREPL inhibitor: 11; UBC13 inh: 56*; Casp3 UBC13 ctr: 0; UBC13 conf: 53*

How did CCCN(CCC)Cc1c(C(=O)NN=Cc2cccs2)nnn1-c1nonc1N do in these assays?
UCH37 DUB inh: 3

What do the screens show for `Cc1cccc(N2CCN(c3ccc4cc(S(=O)(=O)N5CCCCC5)ccc4n3)CC2)c1C`?
CTSL1 counter: 0; UCH37 DUB inh: -349; PP5 inh: 0; PP1 inh: -3; PREPL inhibitor: 0; UBC13 inh: 52*; Casp3 UBC13 ctr: -1; UBC13 conf: inconclusive

How did O=C(C1=C[C@H](c2ccc(C(F)(F)F)cc2)C[C@H](OCc2ccc(CO)cc2)O1)N1CCCCCCC1 do in these assays?
CTSL1 counter: 4; PP5 inh: 3; PP1 inh: 4; PREPL inhibitor: 36; UBC13 inh: -1
